Source: ChEMBL document CHEMBL2417547 (J Med Chem, 2013)

How the values were obtained:
[1] = Cytotoxicity against HEK293 cells after 24 hrs; format: cell-based; settings: human, read-out: LC50
In short: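 HEK 293 cells seeded at 2 × 10⁵ cells per well; compounds added 24 h after seeding at 1% final DMSO. Living cell mass determined after 24 h incubation; LC₅₀ calculated. Doxorubicin positive control, rifampicin negative control. Mean of more than three repeats.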

[2] = Half life in rat plasma at 1 uM by LC-MS/MS analysis; format: ADME, cell-free
In short: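 Compound at 1 μM in pooled heparinized plasma of the stated species, 37 °C, sampled at 0, 10, 30, 60 and 150 min. Proteins precipitated with 5 volumes of cold acetonitrile containing internal standard. Remaining compound quantified by LC-MS/MS to give half-life.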

[3] = Half life in human liver S9 fraction at 1 uM by LC-MS/MS analysis; format: ADME, subcellular
In short: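 Pooled human liver S9 fraction, 1 mg/mL, with 2 mM NADPH regenerating system, 1 mM UDPGA and 0.1 mM PAPS (phase I and II). Compound at 1 μM, 37 °C, sampled at 0, 5, 15 and 60 min. Stopped with cold acetonitrile containing internal standard. Remaining compound measured by LC-MS/MS and used to derive t1/2. Mean of more than three repeats.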

[4] = target: Cytochrome P450 3A4 (Homo sapiens, UniProt P08684); assay: Inhibition of CYP3A4 (unknown origin) using 7-benzyloxy trifluoromethylcoumarin as substrate; format: ADME
Chain of Cytochrome P450 3A4 (P08684 whole entry): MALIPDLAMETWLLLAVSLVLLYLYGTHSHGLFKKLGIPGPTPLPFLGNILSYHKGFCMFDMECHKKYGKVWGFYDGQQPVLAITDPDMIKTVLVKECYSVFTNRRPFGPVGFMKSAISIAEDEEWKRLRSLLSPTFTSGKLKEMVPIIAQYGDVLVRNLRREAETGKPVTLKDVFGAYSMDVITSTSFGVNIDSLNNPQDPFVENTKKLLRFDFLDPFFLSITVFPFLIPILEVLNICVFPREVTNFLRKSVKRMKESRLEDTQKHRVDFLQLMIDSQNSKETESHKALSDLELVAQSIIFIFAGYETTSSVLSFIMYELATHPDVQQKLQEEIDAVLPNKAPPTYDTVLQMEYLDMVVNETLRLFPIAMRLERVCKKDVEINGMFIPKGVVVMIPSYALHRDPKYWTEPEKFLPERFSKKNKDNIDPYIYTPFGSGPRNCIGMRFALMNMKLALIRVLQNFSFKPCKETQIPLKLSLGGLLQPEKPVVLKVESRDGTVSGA
In short: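 Commercial CYP3A4/BFC inhibitor screening kit with 7-benzyloxy-trifluoromethylcoumarin as substrate at 50 μM, run per the kit instructions. IC50 determined.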

[5] = target: T1, Cytochrome P450 2A6 (Homo sapiens, UniProt P11509); assay: Inhibition of CYP2A6 (unknown origin) using coumarin as substrate; format: ADME
T1 sequence (P11509 whole entry): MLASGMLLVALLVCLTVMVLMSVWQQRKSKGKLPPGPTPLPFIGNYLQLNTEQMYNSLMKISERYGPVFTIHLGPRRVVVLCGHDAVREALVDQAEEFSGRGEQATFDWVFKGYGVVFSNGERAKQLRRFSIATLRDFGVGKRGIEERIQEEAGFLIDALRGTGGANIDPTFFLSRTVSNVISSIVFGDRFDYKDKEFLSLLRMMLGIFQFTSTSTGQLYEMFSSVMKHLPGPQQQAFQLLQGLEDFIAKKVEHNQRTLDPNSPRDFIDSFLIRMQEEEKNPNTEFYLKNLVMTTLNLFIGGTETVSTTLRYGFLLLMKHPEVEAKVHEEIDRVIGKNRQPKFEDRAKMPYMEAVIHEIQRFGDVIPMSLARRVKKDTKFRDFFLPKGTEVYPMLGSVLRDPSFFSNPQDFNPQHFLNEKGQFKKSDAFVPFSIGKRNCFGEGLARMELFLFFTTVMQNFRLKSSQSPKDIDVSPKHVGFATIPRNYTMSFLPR
In short: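 Commercial CYP2A6/coumarin inhibitor screening kit with coumarin as substrate at 3 μM, run per the kit instructions. IC50 determined.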

[6] = target: T2, CYP17 (Homo sapiens, UniProt P05093); assay: Inhibition of human CYP17 expressed in Escherichia coli co-expressing rat NADPH-P450 reductase using progesterone as substrate at 2 uM relative to control; settings: probe progesterone
T2 sequence (P05093 whole entry): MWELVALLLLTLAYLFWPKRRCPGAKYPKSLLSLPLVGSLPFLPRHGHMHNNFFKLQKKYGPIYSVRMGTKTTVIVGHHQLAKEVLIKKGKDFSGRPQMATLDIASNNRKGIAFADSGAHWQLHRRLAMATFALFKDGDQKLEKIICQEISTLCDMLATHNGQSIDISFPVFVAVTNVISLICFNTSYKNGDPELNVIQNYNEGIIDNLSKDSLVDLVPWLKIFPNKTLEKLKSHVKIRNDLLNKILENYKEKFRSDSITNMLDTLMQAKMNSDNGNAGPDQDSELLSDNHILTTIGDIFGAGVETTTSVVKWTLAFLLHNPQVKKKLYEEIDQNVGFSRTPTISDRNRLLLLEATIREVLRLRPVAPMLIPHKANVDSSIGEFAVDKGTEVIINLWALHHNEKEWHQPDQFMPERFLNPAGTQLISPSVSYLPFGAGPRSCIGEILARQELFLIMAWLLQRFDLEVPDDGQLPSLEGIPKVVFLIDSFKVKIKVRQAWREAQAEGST
In short: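 Human CYP17 expressed in E. coli, co-expressing rat NADPH-P450 reductase. Progesterone substrate at 25 μM with NADPH cofactor. Test compound at 2 μM. Percent inhibition is the mean of at least three experiments (deviations <25%); values ≤5% are treated as not significant.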

[7] = species: Homo sapiens; assay: Selectivity factor, ratio of IC50 for human CYP11B2 to IC50 for human CYP11B1
In short: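 V79MZh hamster fibroblasts expressing human CYP11B1 or CYP11B2 were incubated with [1,2-3H]-11-deoxycorticosterone (100 nM) plus inhibitor at a range of concentrations. […] The selectivity factor is IC50(CYP11B2)/IC50(CYP11B1).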

[8] = target: T3, Cytochrome P450 11B2, mitochondrial (Homo sapiens, UniProt P19099); assay: Inhibition of human CYP11B2 expressed in hamster V79MZh cells using [1,2-3H]-11-deoxycorticosterone as substrate; format: cell-based
T3 sequence (P19099 whole entry): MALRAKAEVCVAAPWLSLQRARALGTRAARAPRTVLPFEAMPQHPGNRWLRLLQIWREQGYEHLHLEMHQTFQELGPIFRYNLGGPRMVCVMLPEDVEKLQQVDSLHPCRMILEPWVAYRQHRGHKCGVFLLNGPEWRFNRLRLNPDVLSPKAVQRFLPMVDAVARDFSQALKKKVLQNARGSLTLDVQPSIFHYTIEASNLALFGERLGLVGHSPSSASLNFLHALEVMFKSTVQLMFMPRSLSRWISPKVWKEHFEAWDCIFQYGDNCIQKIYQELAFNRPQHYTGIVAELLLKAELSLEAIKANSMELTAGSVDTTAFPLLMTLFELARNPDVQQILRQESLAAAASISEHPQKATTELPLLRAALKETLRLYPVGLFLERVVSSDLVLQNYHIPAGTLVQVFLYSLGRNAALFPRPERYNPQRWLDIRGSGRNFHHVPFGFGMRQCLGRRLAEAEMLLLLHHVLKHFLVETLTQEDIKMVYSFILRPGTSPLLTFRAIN
In short: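 V79MZh hamster fibroblasts expressing human CYP11B1 or CYP11B2 were incubated with [1,2-3H]-11-deoxycorticosterone (100 nM) plus inhibitor at a range of concentrations. The selectivity factor is IC50(CYP11B2)/IC50(CYP11B1).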

[9] = Half life in rat liver S9 fraction at 1 uM by LC-MS/MS analysis; format: ADME, subcellular
In short: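 Test compound at 1 μM with 1 mg/mL pooled rat liver S9, 2 mM NADPH regenerating system, 1 mM UDPGA and 0.1 mM PAPS (phase I and II), 37 °C. Sampled at 0, 5, 15 and 60 min and quenched with 2 volumes of cold acetonitrile containing internal standard. Remaining compound measured by LC-MS/MS to give t1/2 and CLint; mean of more than three repeats.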

SMILES: Cc1cncc(Cc2ccc(-c3ccccc3)nc2)c1
- CC50 at 24 h [1]: 61.4 µM
- half-life at 1 µM [2]: > 2.5 h
- half-life at 1 µM [3]: > 2.5 h
- IC50 [4]: 1.1 µM
- IC50 [5]: 106 µM
- inhibition at 2 µM [6]: 5%
- Ratio IC50 [7]: 15.1
- IC50 [8]: 0.033 µM
- half-life at 1 µM [9]: 0.267 h
